In brackets after ≈: the same amount, converted by molar mass.
Columns and labels:
[1] = tested on: tet^R E. coli; assay: Combination; format: cell-based, Escherichia coli; settings: for Fold enhancement: tetracycline, amphiphile 20 μM, Tet^R E. coli
[2] = tested on: human hepatocytes; assay: Human hepatocyte cell viability; format: cell-based; settings: 72 h, read-out: EC50 against human hepatocytes
Method in brief: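 Human hepatocytes treated with 1–100 μM test compound, or CCCP as control, for 72 h. Survival then determined.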

[3] = tested on: HEK-293, HeLa and Cos-7 cells; assay: Mammalian cell cytotoxicity; format: cell-based; settings: 1/2 MIC; 24 hours; XTT
Method in brief: (§1)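 HEK-293, HeLa and Cos-7 cells kept in DMEM with 10% FBS and 1% penicillin–streptomycin. Seeded at 3 × 10^4 cells per well and grown 24 h to 80–90% confluence. […] XTT assay: absorbance at 450 nm, 690 nm background. Percent survival versus untreated cells, three replicates, mean ± SD.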

[4] = molecular target: T1, NorA efflux pump (Staphylococcus aureus, UniProt P0A0J7); assay: Efflux pump inhibition; format: cell-based; settings: read-out: inhibition of NorA activity, lower than for 3 or 4
T1 sequence (P0A0J7 1-388): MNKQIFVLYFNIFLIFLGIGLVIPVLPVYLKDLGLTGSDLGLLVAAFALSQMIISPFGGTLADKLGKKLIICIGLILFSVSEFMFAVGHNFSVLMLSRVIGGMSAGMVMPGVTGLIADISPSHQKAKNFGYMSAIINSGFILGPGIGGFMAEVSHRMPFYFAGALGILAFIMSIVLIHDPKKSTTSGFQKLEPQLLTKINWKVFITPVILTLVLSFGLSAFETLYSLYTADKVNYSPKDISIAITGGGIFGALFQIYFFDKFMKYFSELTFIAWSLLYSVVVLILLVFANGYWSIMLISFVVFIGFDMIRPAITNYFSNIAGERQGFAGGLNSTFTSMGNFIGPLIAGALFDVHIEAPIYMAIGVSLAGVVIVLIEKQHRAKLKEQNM
Method in brief: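 S. aureus 1199B knocked back to OD600 0.550, then loaded with ethidium bromide (10 μg mL−1) plus 100 μM CCCP in MHII at OD600 1.000 for 20 min at room temperature. Spun, held on ice, warmed 5 min, adjusted to OD600 0.800. Added to wells containing test compound, CCCP or reserpine. Fluorescence read at ex 530/em 600 nm every minute for 20 min. Three runs, SD.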

[5] = tested on: E. faecalis (VanA); assay: MIC screening; format: cell-based, Enterococcus faecalis
Method in brief: (§2)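 Broth microdilution. Overnight cultures knocked back to OD600 0.100 and grown at 37 °C to OD600 0.500. Final inoculum 4 × 10^5 CFU mL−1 in cation-adjusted MHII; S. pneumoniae in CA-MHB with 5% LHB; tetR E. coli in LB with 100 μg mL−1 ampicillin. Final DMSO 0.5% v/v. Incubated 18–20 h at 37 °C, then OD600 read. MIC is ≥90% inhibition versus untreated cells. Triplicate wells, repeated on two further plates.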

[6] = tested on: E. faecalis (control); assay: MIC screening; format: cell-based, Enterococcus faecalis
Method in brief: as §2

[7] = tested on: E. coli (Tol-); assay: MIC screening; format: cell-based; settings: Escherichia coli
Method in brief: as §2

[8] = tested on: E. aerogenes (R:Cep); assay: MIC screening; format: cell-based, Enterobacter aerogenes; settings: Klebsiella aerogenes
Method in brief: as §2

[9] = tested on: P. aeruginosa (R:Mero); assay: MIC screening; format: cell-based; settings: Pseudomonas aeruginosa
Method in brief: as §2

[10] = tested on: E. coli (WT); assay: MIC screening; format: cell-based; settings: Escherichia coli
Method in brief: as §2

[11] = tested on: S. aureus 1199B; assay: MIC against NorA expressing S. aureus 1199B; format: cell-based; settings: Staphylococcus aureus
Method in brief: as §2

[12] = tested on: tet^R E. coli; assay: MIC against efflux pump expressing tet^R E. coli; format: cell-based; settings: Escherichia coli
Method in brief: as §2

[13] = Solubility in combination assay; settings: combination assay medium
[14] = tested on: S. pneumoniae (control); assay: MIC screening; format: cell-based; settings: Streptococcus pneumoniae
Method in brief: as §2

[15] = tested on: MRSA (USA 300); assay: MIC screening; format: cell-based; settings: Staphylococcus aureus, MRSA|USA300
Method in brief: as §2

[16] = tested on: MRSA (control); assay: MIC screening; format: cell-based; settings: Staphylococcus aureus
Method in brief: as §2

[17] = tested on: S. aureus (control); assay: MIC screening; format: cell-based; settings: Staphylococcus aureus
Method in brief: as §2

[18] = tested on: MRSA (USA100); assay: MIC screening; format: cell-based; settings: Staphylococcus aureus
Method in brief: as §2

[19] = tested on: MRSA; assay: MIC against MRSA as stated in text; format: cell-based; settings: Staphylococcus aureus
Method in brief: as §2

[20] = tested on: tet^R E. coli; assay: Resistance development by sequential culturing; format: cell-based, Escherichia coli; settings: 15 days
Method in brief: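 Serial passage of tetR E. coli in LB over 15 days, with minocycline as comparator. […] Each day, cells from the second-highest concentration that allowed growth were diluted 1:100 into fresh media at 0.25–4× MIC. Cultures growing above the MIC were passaged on antibiotic-free LB agar and the MIC was redetermined. Mean of three trials.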

[21] = tested on: tet^R E. coli; assay: Membrane permeability using propidium iodide and FDA; format: cell-based, Escherichia coli
Method in brief: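 tetR E. coli grown overnight with 100 μg mL−1 ampicillin (37 °C, 200 RPM) and knocked back to OD600 0.550. Treated 30 min at half-MIC; Triton X-100 and DMSO controls; DMSO 0.5%. Washed (3000 × g, 5 min) into PBS, then stained with propidium iodide (30 μM) and fluorescein diacetate (60 μM) for 30 min at 37 °C. Washed again and imaged by confocal microscopy.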

[22] = tested on: S. aureus 1199B; assay: Membrane permeability using propidium iodide; format: cell-based, Staphylococcus aureus; settings: 0.1% (1.6 mM)
[23] = tested on: HEK-293 cells; assay: Mammalian cell cytotoxicity; format: cell-based, human; settings: 1/2 MIC (4: 1 μM; colistin 0.125 μM); 24 hours; XTT
[24] = tested on: Cos-7 cells; assay: Mammalian cell cytotoxicity; format: cell-based, simian; settings: 1/2 MIC; 24 hours; XTT
Method in brief: as §1

[25] = tested on: tet^R E. coli; assay: Potassium transport; format: cell-based, Escherichia coli; settings: 30 μM
Method in brief: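 tetR E. coli pelleted at 2000 × g, resuspended in PBS and adjusted to OD 1.300. Stirred suspension monitored with a K+-selective electrode. Multiple test compound concentrations; mV recorded every 30 s for 15 min. [K+] calculated from a calibration curve. Total potassium pool from cells heated at 100 °C for 30 min, set as 100%. Three trials, SD.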

[26] = amphiphile at 1/2 MIC, tet^R E. coli

Q: With N#CC(C#N)=NNc1cccc(Cl)c1 [CCCP, carbonyl cyanide 3-chlorophenylhydrazone] as the molecule, how does the “FIC index with tetracycline” value [1, 26] read?
A: 0.75

Q: And the “increase (recovery) in activity of tetracycline” value [1, 26]?
A: 4 fold

Q: And the EC50 [2]?
A: 5 µM

Q: What about the cytotoxicity [3] of the same molecule?
A: cytotoxic

Q: And the inhibition at 4 µM [4]?
A: ~30%

Q: With CCCCCCCCCC(=O)N[C@@H](Cc1c[nH]c2ccccc12)C(=O)N[C@H](CC(N)=O)C(=O)N[C@@H](CC(=O)O)C(=O)N[C@@H]1C(=O)NCC(=O)N[C@@H](CCCN)C(=O)N[C@@H](CC(=O)O)C(=O)N[C@H](C)C(=O)N[C@@H](CC(=O)O)C(=O)NCC(=O)N[C@H](CO)C(=O)N[C@@H]([C@H](C)CC(=O)O)C(=O)N[C@@H](CC(=O)c2ccccc2N)C(=O)O[C@@H]1C [Daptomycin, daptomycin] as the molecule, how does the MIC [5] read?
A: 2.5 µM (≈ 4.05 µg/mL)

Q: And the MIC [6]?
A: 2.5 µM (≈ 4.05 µg/mL)

Q: With C[C@@H](O)[C@H]1C(=O)N2C(C(=O)O)=C(S[C@@H]3CN[C@H](C(=O)N(C)C)C3)[C@H](C)[C@H]12 [Meropenem, meropenem] as the molecule, how does the MIC [7] read?
A: < 0.33 µM

Q: What about the MIC [8] of the same molecule?
A: < 0.33 µM

Q: What about the MIC [9] of the same molecule?
A: > 166 µM

Q: And the MIC [10]?
A: < 0.33 µM

Q: Which MIC [11] does the source give for CCn1cc(C(=O)O)c(=O)c2cc(F)c(N3CCNCC3)cc21 [Norfloxacin, norfloxacin] here?
A: 64 µM (≈ 20.4 µg/mL)

Q: For COC(=O)[C@H]1[C@H]2C[C@@H]3c4[nH]c5cc(OC)ccc5c4CCN3C[C@H]2C[C@@H](OC(=O)c2cc(OC)c(OC)c(OC)c2)[C@@H]1OC [Reserpine, reserpine], which inhibition at 4 µM [4] is on record?
A: ~30%

Q: With CN(C)[C@@H]1C(O)=C(C(N)=O)C(=O)[C@@]2(O)C(O)=C3C(=O)c4c(O)cccc4[C@@](C)(O)[C@H]3C[C@@H]12 [Tetracycline, tetracycline] as the molecule, how does the MIC [12] read?
A: 900 ± 50 µM (≈ 400 µg/mL)

Q: With CC(C)[C@@H]1NC(=O)[C@H](C)OC(=O)[C@@H](C(C)C)NC(=O)[C@@H](C(C)C)OC(=O)[C@H](C(C)C)NC(=O)[C@H](C)OC(=O)[C@@H](C(C)C)NC(=O)[C@@H](C(C)C)OC(=O)[C@H](C(C)C)NC(=O)[C@H](C)OC(=O)[C@@H](C(C)C)NC(=O)[C@@H](C(C)C)OC1=O [Valinomycin, valinomycin] as the molecule, how does the solubility [13] read?
A: insoluble at >20 μM

Q: What about the Fold enhancement [1] of the same molecule?
A: 2 fold

Q: With CN[C@H](CC(C)C)C(=O)N[C@H]1C(=O)N[C@@H](CC(N)=O)C(=O)N[C@H]2C(=O)N[C@H]3C(=O)N[C@H](C(=O)N[C@H](C(=O)O)c4cc(O)cc(O)c4-c4cc3ccc4O)[C@H](O)c3ccc(c(Cl)c3)Oc3cc2cc(c3O[C@@H]2O[C@H](CO)[C@@H](O)[C@H](O)[C@H]2O[C@H]2C[C@](C)(N)[C@H](O)[C@H](C)O2)Oc2ccc(cc2Cl)[C@H]1O [Vancomycin, vancomycin] as the molecule, how does the MIC [14] read?
A: < 0.1 µM

Q: What about the MIC [15] of the same molecule?
A: 1 µM (≈ 1.45 µg/mL)

Q: What about the MIC [16] of the same molecule?
A: 1 µM (≈ 1.45 µg/mL)

Q: And the MIC [17]?
A: 0.5 µM (≈ 0.725 µg/mL)

Q: What about the MIC [18] of the same molecule?
A: 1 µM (≈ 1.45 µg/mL)

Q: And the MIC [19]?
A: 1 to 2 µM (≈ 1.45 to 2.9 µg/mL)

Q: With CN(C)c1ccc(O)c2c1C[C@H]1C[C@H]3[C@H](N(C)C)C(O)=C(C(N)=O)C(=O)[C@@]3(O)C(O)=C1C2=O [minocycline] as the molecule, how does the “resistance development, increase in MIC” value [20] read?
A: 40 fold

Q: Which “membrane permeability (propidium iodide)” value ([21]; 0.1% (1.6 mM)) does the source give for Triton X-100 here?
A: increases membrane permeability

Q: And the “membrane permeability (propidium iodide)” value [22]?
A: increases membrane permeability

Q: What about the Fold enhancement [1] of the same molecule?
A: 2 fold

Q: For colistin, which “concentration that increases membrane permeability (propidium iodide)” value [21] is on record?
A: ≥ 2000 nM

Q: And the “survival of HEK-293” value [23]?
A: about 60%

Q: What about the “survival of Cos-7” value [24] of the same molecule?
A: non-cytotoxic

Q: With gramicidin-D as the molecule, how does the “K+ release, percent of total potassium pool” value [25] read?
A: 50–60%

Q: What about the solubility [13] of the same molecule?
A: insoluble at >20 μM

Q: What about the Fold enhancement [1] of the same molecule?
A: 1 fold

From paper PMC9059958 (RSC Advances, 2019)
